Measurements of several laboratories.
Protocols differ between the studies behind these lines. pIC50: −log10 of the molar value.
Cell line: PC-3
Observed: cell growth or viability

CC[C@@]1(O)C(=O)OCc2c1cc1n(c2=O)Cc2cc3ccccc3nc2-1 — pIC50 (SRB; 48 h): 6.82
COc1cc(C(=O)c2nc(-c3c[nH]c4cccc(C)c34)c[nH]2)cc(OC)c1OC — pIC50 (MTS; 72 h): 6.33
O=C1CCP(=S)(c2ccccc2)CC1 — pIC50 (MTT; 72 h): 5.22
O=[N+]([O-])c1ccc(NCCCCN=C=S)c2nonc12 — pIC50 (MTT; 24 h): 5.48
O=C(O)C1C(c2ccccc2)C(C(=O)Oc2cc(-c3ccc4c(c3)OCO4)ccc2-c2cncnc2)C1c1ccccc1 (stereo not drawn) — pIC50 (MTT): 4.75
N=c1c2c(-c3ccccc3)c(-c3ccccc3)n(Cc3ccccc3)c2ncn1[C@H]1CC[C@H](O)CC1 — pIC50 (CCK-8): 4.96
O=C1CCc2cc(-c3cccc(OC(=O)[C@H]4[C@H](c5ccccc5)[C@@H](C(=O)O)[C@H]4c4ccccc4)c3)ccc2N1 — pIC50 (MTT): 4.88
O=C1CCP(=[Se])(c2ccccc2)CC1 — pIC50 (MTT; 72 h): < 4.00
COc1cc(C(=O)c2nc(-c3ccc4ccccc4c3)c[nH]2)cc(OC)c1OC — pIC50 (MTS; 72 h): 6.41
C[S+]([O-])CCCCN=C=S (stereo not drawn) — pIC50 (MTT; 24 h): 4.47
COc1cc(C(=O)c2nc(-c3cccc4[nH]ccc34)c(Br)[nH]2)cc(OC)c1OC — pIC50 (MTS; 72 h): < 6.00
S=P1(C2CCCCC2)CCCCC1 — pIC50 (MTT; 72 h): < 4.00
